High-throughput results from PubChem BioAssay.
Most compounds without a hit are left out; they make up all but 1.5% or so of the library.
APJ ag = agonists of human apelin receptor APJ, primary screen, CHO-K1 cells, PathHunter beta-arrestin, luminescence | 0% DMSO wells, 100% apelin | hit rate 0.11% among 330,000 | P35414 | activation, % at 20 µM;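 active means activation more than six SD over the plate average, tested at 20 µM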;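 further: 0% = DMSO alone and 100% = apelin-13 at 10 nM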
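Assay system: CHO-K1 cells stably expressing ProLink-tagged human APJ and arrestin–beta-gal acceptor. Compound dosing: 20 µM single point, 1% DMSO. Times: 16-18 h seeding, 90 min dark compound exposure, 60 min detection. Detection: beta-gal luminescence. Evaluation: APJ–arrestin association signal. Controls: negative DMSO alone, positive Apelin-13 at 10 nM.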
EBI2 block = EBI2 receptor antagonists, beta-arrestin recruitment, primary screen, cell-based, luminescence, 7a,25-OHC stimulation, uHTS. 7a,25-OHC stimulated. inhibition, % at 5 µM. AID 651636, 2012. hit rate 0.81% among 360,000. G-protein coupled receptor 183 (Homo sapiens), P32249; in the data active means inhibition above about 38%;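 further: enzyme fragment complementation signal reports receptor beta-arrestin coupling in cells; 0% = agonist plus DMSO wells and 100% = wells without agonist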
Target sequence (P32249 whole entry, looked up, the tested form may be a part): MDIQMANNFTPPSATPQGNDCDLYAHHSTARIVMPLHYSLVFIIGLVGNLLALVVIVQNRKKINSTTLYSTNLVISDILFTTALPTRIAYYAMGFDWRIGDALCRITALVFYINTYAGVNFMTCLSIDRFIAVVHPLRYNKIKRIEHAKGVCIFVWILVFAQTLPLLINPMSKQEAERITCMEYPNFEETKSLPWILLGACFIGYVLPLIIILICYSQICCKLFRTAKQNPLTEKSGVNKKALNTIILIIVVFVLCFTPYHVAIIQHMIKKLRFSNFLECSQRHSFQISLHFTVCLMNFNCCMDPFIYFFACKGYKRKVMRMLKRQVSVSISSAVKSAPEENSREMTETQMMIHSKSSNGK
CXCR6 block = CXCR6 receptor inhibitors, primary screen, cell-based, beta-arrestin, luminescence, CHO-K1 PathHunter, 1536-well; C-X-C chemokine receptor type 6 (Homo sapiens), O00574; hit rate 0.36% among 360,000; inhibition, % at 20 µM; in the data active means inhibition above about 34%, passing the limit was not always enough;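 further: antagonist mode with CXCL16 agonist at 10 nM final; 0% = 10 nM CXCL16 with DMSO and 100% = unstimulated wells without agonist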
CCR6 antagonist = CCR6 receptor antagonists, primary screen, cell-based, CHO-K1, luminescence, beta-arrestin, uHTS; CHO-K1 CCR6 PathHunter beta-arrestin, CCL20-stimulated; hit rate 0.49% among 340,000; inhibition, % at 20 µM;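 active means compounds whose inhibition of the agonist-driven luminescence signal at 20 µM reaches about 50%, limit read from the data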;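 further: cells stimulated with CCL20 at 14 nM final; plate controls were DMSO with CCL20 for no effect and DMSO without agonist for full effect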
Target sequence (P51684 whole entry, looked up): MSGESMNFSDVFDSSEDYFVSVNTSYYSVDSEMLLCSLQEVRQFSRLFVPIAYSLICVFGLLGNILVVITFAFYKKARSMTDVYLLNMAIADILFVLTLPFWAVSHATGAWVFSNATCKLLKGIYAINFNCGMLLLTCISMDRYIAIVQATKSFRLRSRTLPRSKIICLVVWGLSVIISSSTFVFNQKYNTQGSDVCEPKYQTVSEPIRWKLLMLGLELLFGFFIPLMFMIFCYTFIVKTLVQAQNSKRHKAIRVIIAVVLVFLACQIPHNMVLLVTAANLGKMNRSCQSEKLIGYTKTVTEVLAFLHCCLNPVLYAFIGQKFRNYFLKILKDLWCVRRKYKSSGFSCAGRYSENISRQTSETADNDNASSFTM
APJ antagonist = antagonists of human apelin receptor APJ, primary screen, CHO-K1 cells, beta-arrestin complementation, luminescence; AID 2521, 2010; hit rate 0.32% among 330,000; P35414; inhibition, % at 20 µM;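 active means inhibition above about 40% at 20 µM, limit read from the data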;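 further: cells challenged with 10 nM apelin-13 agonist together with compound; plate controls were apelin-13 plus DMSO wells for no effect and DMSO wells lacking apelin-13 for full effect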
EBI2 antag conf = EBI2 antagonist hit retest, beta-arrestin, confirmation, cell-based, single concentration, luminescence, 7a,25-OHC stimulation; shares compounds with EBI2 block; 7a,25-OHC antagonism; inhibition, % at 5 µM; hit rate 29% among 2,400;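 active means inhibition of at least 50%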
EBI2 agonist = EBI2 agonist activity of antagonist hits, confirmation, counter-screen for EBI2 antagonist project, cell-based, single concentration, agonist mode, luminescence | shares compounds with EBI2 block | EBI2-expressing cells, 60 min; 0% vehicle, 100% 7α,25-dihydroxycholesterol control | activation, % at 5 µM | 2,400 tested, under 10 active | AID 652000, 2013;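 active means activation of at least 50%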
bGal cs = E. coli beta-galactosidase enzyme inhibition, confirmation, counter-screen for EBI2 antagonist project, biochemical, luminescence, single concentration. shares compounds with EBI2 block. hit rate 1% among 2,400. inhibition, % at 5 µM. purified beta-galactosidase, luminescent Galacton Star, 15 min;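 active means replicate-average signal at least 3 plate SD below neutral wells, shown as high inhibition, flagging enzyme-inhibiting false positives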;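 further: 0% = DMSO wells with enzyme and 100% = wells lacking enzyme; higher means stronger loss of beta-gal luminescence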
* = called active by the depositor; x = no result given.

SMILES	APJ ag	EBI2 block	CXCR6 block	CCR6 antagonist	APJ antagonist	EBI2 antag conf	EBI2 agonist	bGal cs
O=C(/C=C/c1cccc(Br)c1)NCC1CCCCC1	-2.8	42.5*	-1.6	21.0	-0.5	34.6	-0.8	-18.0
Cc1cc(C(=O)N2CCC(Cc3ccccc3)CC2)ccc1[N+](=O)[O-]	-3.0	63.7*	7.8	3.7	-6.6	43.4	1.3	4.6
CN1C(=O)[C@H]2[C@@H](c3ccc(C(F)(F)F)cc3)N[C@]3(CCCN(Cc4ccc(Br)cc4)C3=O)[C@H]2C1=O	x	12.0	-0.5	x	x	x	x	x
N#Cc1cc2c(nc1SCC(=O)Nc1sc3c(c1C#N)CCC3)CCCCCC2	-5.4	46.9*	6.9	1.9	6.4	18.8	0.6	6.1
COc1ccc(S(=O)(=O)NC(=O)C2(C)CCN2C(=O)c2c(C)noc2C)cc1 (configuration not stated)	x	-9.9	2.8	x	x	x	x	x
CCn1c(N2CCN(C(=O)/C=C/c3ccccc3)CC2)nc2ccccc21	-3.2	86.4*	1.0	4.2	4.6	56.2*	-1.7	-5.5
CCCCNC(=O)C1(C)CCCCN1C(=O)c1c(C)noc1C (configuration not stated)	x	4.2	-0.7	x	x	x	x	x
O=C1CC2(CCN(C(=O)COc3ccc(Cl)cc3)CC2)Oc2ccccc21	-0.2	87.4*	0.6	8.6	-6.4	64.0*	-1.2	-12.5
COc1ccccc1N1CCN(C(=O)c2cc3c(C)nc4ccccc4c3o2)CC1	7.2	73.5*	-12.0	-14.9	-39.8	53.2*	1.6	3.0
Cc1ccc(/C=C/C(=O)N2CCCC(C)C2)cc1 (configuration not stated)	-3.7	67.1*	9.5	6.5	5.5	42.4	-0.1	10.8
CC(C)=CCC/C(C)=C/Cc1c(O)ccc(C(=O)/C=C/c2ccc(O)cc2)c1O	-8.2	43.5*	11.3	28.4	-48.4	49.2	1.5	3.1
CC(C)(C)OC(=O)N(CCc1ccccc1)Cc1cccc(OCc2cccc(NC(=O)c3ccccc3)c2)c1	x	11.5	8.5	4.7	x	x	x	x
S=C1NC[C@H](c2ccccc2)N1CCCCC1CCCCC1	-3.6	46.2*	-7.1	25.5	2.4	33.0	-0.2	6.7
O=C(/C=C/c1ccc(Cl)cc1Cl)c1nc2ccccc2[nH]1	-1.2	44.2*	3.2	18.2	14.5	15.5	1.2	1.4
O=C1NN=C(c2ccc(Br)cc2)CC1c1ccc(Cl)cc1 (configuration not stated)	-2.9	74.0*	9.5	10.1	-4.4	51.9*	-1.7	-2.4
CCOC(=O)c1sc(NC(=O)/C=C/c2cnn(CC)c2C)c(C(=O)OCC)c1C	-3.9	40.3*	10.3	9.7	6.4	34.9	0.8	9.9
O=C1NC[C@H](CCCCN2C[C@H](Cc3ccc(O)cc3)N(CC3CCCCC3)C(=O)C2=O)N(Cc2ccccc2)C1=O	x	-5.4	-9.9	x	x	x	x	x
COc1ccc(-c2nc(N)ncc2-c2ccc(OC)c(OC)c2)c(O)c1	-0.6	57.3*	0.8	4.4	10.3	26.5	0.4	-6.4
O=C(NC(=S)Nc1ccccn1)c1cc(-c2ccccc2)nc2ccccc12	-1.4	10.5	18.0	19.0	-0.5	x	x	x
CCCCNC(=O)c1nc(C2CCN(S(=O)(=O)c3ccccc3C(F)(F)F)CC2)oc1-c1cccc(C(F)(F)F)c1	x	14.9	0.1	x	x	x	x	x
Cc1cccc(NC(=O)c2ccc(OC3CSC3)cc2)c1	-3.4	55.4*	-14.5	0.8	2.8	48.1	1.8	-2.6
CCc1nc2c(OCc3ccc(F)c(F)c3)cccn2c1N(C)C(=O)c1ccc(OC)cc1	x	-2.1	6.9	x	x	x	x	x
Cn1c(O)c(N=Nc2ccccc2)c2ccccc21	-4.6	2.6	-0.3	9.8	3.3	x	x	x
O=C(Nc1ccc(Br)cc1F)c1nc[nH]c1C(=O)N1CCc2ccccc2C1	x	-8.5	15.4	x	x	x	x	x
c1ccc(Oc2ncnc3oc(-c4ccccc4)cc23)cc1	-0.8	50.1*	2.5	-3.6	16.3	47.2	-0.2	3.0
SMILES	APJ ag	EBI2 block	CXCR6 block	CCR6 antagonist	APJ antagonist	EBI2 antag conf	EBI2 agonist	bGal cs
O=C(NCC(c1ccco1)N1CCN(c2ccccc2)CC1)C1CCCCC1 (configuration not stated)	x	6.1	2.0	x	x	x	x	x
CSCCC(C(=O)Nc1c(C)cccc1C)n1c(-c2ccc(C(F)(F)F)cc2)nc2ccccc21 (configuration not stated)	x	-3.9	x	x	x	x	x	x
O=C(NCc1ccc(F)cc1)C1CCCN(C(=O)Nc2ccc(F)cc2)C1 (configuration not stated)	-1.8	51.5*	0.6	1.7	12.4	32.6	2.2	1.1
CCNC(=O)C1(C)CCN(C(=O)c2ccc(OC)cc2OC)C1 (configuration not stated)	x	-12.6	1.8	x	x	x	x	x
O=C(/C=C/c1ccc(Br)cc1)N1CCN(c2cccc(C(F)(F)F)c2)CC1	x	94.1*	3.3	19.5	x	80.9*	-1.1	-11.6
O=C(/C=C/c1ccc(Br)cc1)NC1CCCCCC1	-1.6	64.5*	-1.8	7.8	11.8	60.7*	-0.6	9.4
C/C(=N\NC(=O)C(O)c1ccccc1)c1cccnc1 (configuration not stated)	-2.3	-7.3	1.7	-0.8	-2.4	x	x	x
CCS(=O)(=O)N1CCN(C(=O)c2ccc(-c3ccccc3)cc2)CC1	1.5	83.4*	1.0	-22.8	8.3	56.4*	-0.1	-23.5
CCOc1ccc(Br)cc1S(=O)(=O)Nc1ccc(C(=O)Nc2ccc(C)cc2)cc1	0.7	56.3*	-21.3	1.4	5.0	17.8	-0.8	-10.1
COc1cccc(C(C)(O)c2nc(-c3ccc4c(c3)OCO4)cs2)c1 (configuration not stated)	x	0.1	-4.1	x	x	x	x	x
CCN(CC)C(=S)SCC(=O)c1ccccc1	-5.0	-3.8	-3.3	15.3	-7.2	x	x	x
O=C(CSc1cccc(C(F)(F)F)c1)N1CCN(S(=O)(=O)c2ccccc2)CC1	0.3	15.9	-0.2	6.8	25.9	x	x	x
COc1ccc(-c2cc(=O)oc3cc4occ(C)c4cc23)cc1	-2.3	49.0*	11.4	21.5	-2.2	33.4	0.3	6.0
CC(=O)Nc1ccc(S(=O)(=O)Oc2ccc3c(c2)C(C)=CC(C)(C)N3)cc1	5.2	x	x	x	-35.9	x	x	x
O=C(COC(=O)c1cccc(OC(F)F)c1)Nc1ncccn1	1.0	0.1	4.0	9.1	6.3	x	x	x
O=C1C=C(c2ccc3[nH]ccc3c2)C[C@@H](c2ccc(F)cc2)C1	-3.2	52.0*	-0.4	13.4	15.5	61.9*	-0.4	11.3
